Results: publication PMC2873069 (The journal of maternal-fetal & neonatal medicine : the …, 2010)
“Also recorded” adds a separate entry of the source. Where two headings read alike, the source gives them in different places.

Key:
[1] = cited from earlier work; for pharmacologic activity: hepatic metabolites
[2] = system: placental tissue enzymes; experiment: Metabolism of bupropion by placental tissue during perfusion; conditions: end of 4 hours of perfusion
[3] = system: perfused placental tissue; experiment: Effect of bupropion on placental tissue viability; design: species or system human; conditions: for effect on placental viability and functional parameters: 150 ng/ml and 450 ng/ml bupropion
[4] = system: term human placental lobule; assay type: in vitro ADME; conditions: for fetal/maternal concentration ratio: HSA 30 mg/ml
[5] = cited from earlier work
[6] = assay type: physicochemical
In short: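 Test compound as the [3H] form recirculated for 4 h through the closed perfusion circuit (glassware, teflon tubing, tygon peristaltic-pump tubing) without placenta, in M199 with dextran 40, heparin, gentamicin, sulfamethoxazole and trimethoprim at 37 °C. Run without and with human serum albumin at 30 mg/mL. Loss of radiolabel from the medium was tracked over 4 h.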

[7] = end of 4-hour perfusion, independent of initial concentration
[8] = bupropion 150 ng/mL, 4 hours of perfusion
[9] = bupropion 450 ng/mL, 4 hours of perfusion

For CC(NC(C)(C)C)C(O)c1cccc(Cl)c1 (centres unmarked) [erythrohydrobupropion], the pharmacologic activity [1] is given as “very low activity”.

With C[C@H](NC(C)(C)C)[C@@H](O)c1cccc(Cl)c1 [threohydrobupropion] the “ratio of metabolite to parent drug in placental tissue” value [2] was 0.06, the “ratio of metabolite to parent drug in the fetal circuit” value [2] was 0.07 and the “ratio of metabolite to parent drug in the maternal circuit” value [2] was 0.08. The “effect on placental viability and functional parameters” value [3] was “do not adversely affect” and the pharmacologic activity [1] was “very low activity”.

In the case of C[C@H]1NC(C)(C)CO[C@]1(O)c1cccc(Cl)c1 [hydroxybupropion], the “pharmacologic activity relative to the parent compound” value ([1]; hepatic metabolite) is listed as roughly 50%.

In the case of Cc1cc(=O)n(-c2ccccc2)n1C [AP, antipyrine], the “transplacental transfer to the fetal circuit” value ([4]; antipyrine 20 μg/mL co-transfused marker, 4 hours) is listed as “approximately 50%” and the “binding to plasma proteins and human serum albumin” value [5] is listed as “minimal binding”.

In the case of CC(NC(C)(C)C)C(=O)c1cccc(Cl)c1 (centres unmarked) [bupropion], the “decline in concentration in the maternal circuit (shape)” value ([4]; 150 ng/ml, 4 hours) is reported as “biphasic”, the “time at which equilibrium was achieved in the fetal circuit” value ([4]; 150 ng/ml, from time 0) is reported as 180 min and the “fetal circuit concentration as % of initial concentration” value ([4]; 450 ng/ml, end of 4 hours) is reported as 23 ± 2%. The fetal/maternal concentration ratio ([4]; bupropion 150 ng/ml in maternal circuit, end of 4-hour perfusion) was 1.07 ± 0.22, the fetal/maternal concentration ratio ([4]; bupropion 450 ng/ml in maternal circuit, end of 4-hour perfusion) was 1.00 ± 0.14 and the “fraction of drug remaining in the maternal circuit” value [4, 7] was 32 ± 5%. For the same compound, the “fraction of drug retained by placental tissue” value [4, 7] was 48 ± 6%, the “concentration in the fetal circuit at the end of the experiment” value ([4]; initial maternal concentration 150 ng/ml, 4 hours) was 35 ± 4 ng/mL and the “concentration in the fetal circuit at the end of the experiment” value ([4]; initial maternal concentration 450 ng/ml, 4 hours) was 104 ng/mL. The octanol/water partition coefficient ([5]; no reference given) was 3.21, the pKa ([5]; no reference given) was 7.6 and the “effect on placental viability and functional parameters” value [3] was “did not affect; also recorded: do not adversely affect”. For the same compound, the “O2 consumption, % of control period” value [3, 8] was 114 ± 37%, the “O2 consumption, experimental period” value [3, 8] was 6.6 ± 1.6 mL/min/kg and the “O2 transfer, % control period” value [3, 8] was 56 ± 21%. The “O2 transfer, experimental period” value [3, 8] was 0.22 ± 0.1 mL/min/kg, the “O2 consumption, % of control period” value [3, 9] was 98 + 38% and the “O2 consumption, experimental period” value [3, 9] was 3.7 + 1.2 mL/min kg. For the same compound, the “O2 transfer, % control period” value [3, 9] was 43 + 16% and the “release of hCG at the end of the experimental period (control period = 100%)” value ([3]; bupropion transfused in presence of HSA) was 94 ± 12%.

In the case of [^3H]-bupropion, the “binding to glassware and teflon tubing” value ([6]; 4 hours recirculation in absence of placenta) is reported as “negligible”, the “decline of initial amount in the medium” value ([6]; 4 hours recirculation in absence of placenta, no HSA) is reported as 40% and the “reduction of binding to tygon tubing” value ([6]; after addition of 30 mg/mL HSA to the perfusion medium) is reported as 25%.
